Source: ChEMBL document CHEMBL1134677, “Synthesis and biological evaluation of a novel series of furans: ligands selective for estrogen receptor alpha” (J Med Chem, 2001)

Legend:
[1] = system: Estrogen receptor (Ovis aries); assay: Relative binding affinity (RBA) for ER alpha using lamb uterine cytosol determined by a competitive radiometric binding assay using 10 nM [3H]estradiol as the radioligand; details: Uterus
[2] = molecular target: T1, Estrogen receptor (Homo sapiens) (UniProt P03372); assay: Relative binding affinity (RBA) for ER alpha (Estrogen receptor alpha) determined by a competitive radiometric binding assay using 10 nM [3H]estradiol as the radioligand
T1 sequence (whole entry): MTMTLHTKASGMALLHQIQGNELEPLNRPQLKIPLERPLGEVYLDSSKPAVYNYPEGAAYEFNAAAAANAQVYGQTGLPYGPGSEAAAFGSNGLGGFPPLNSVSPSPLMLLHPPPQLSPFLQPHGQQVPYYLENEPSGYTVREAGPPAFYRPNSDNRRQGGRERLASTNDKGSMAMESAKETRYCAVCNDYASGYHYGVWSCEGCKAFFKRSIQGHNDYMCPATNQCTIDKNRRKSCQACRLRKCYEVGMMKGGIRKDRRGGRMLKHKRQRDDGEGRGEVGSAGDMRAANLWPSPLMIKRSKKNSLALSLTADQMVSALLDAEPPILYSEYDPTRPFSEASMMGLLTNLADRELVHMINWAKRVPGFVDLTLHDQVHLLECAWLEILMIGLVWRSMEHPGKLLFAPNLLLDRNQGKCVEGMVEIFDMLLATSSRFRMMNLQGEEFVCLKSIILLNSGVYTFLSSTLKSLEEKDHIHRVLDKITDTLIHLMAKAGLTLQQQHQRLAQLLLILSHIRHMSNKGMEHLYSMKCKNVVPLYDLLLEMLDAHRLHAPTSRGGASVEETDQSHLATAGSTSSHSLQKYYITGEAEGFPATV
Procedure, shortened: (§1)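 Competitive radiometric binding with purified human ERα and 10 nM [3H]estradiol tracer. Bound receptor–ligand complex was adsorbed on hydroxylapatite. Incubation was at 0 °C for 18–24 h. Unlabeled competitors were dissolved in 1:1 DMF:TEA. RBA is expressed relative to estradiol (100%). Duplicate separate experiments were run, with CV <0.3.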

[3] = molecular target: Estrogen receptor beta (Homo sapiens) (UniProt Q92731); assay: Relative binding affinity towards estrogen receptor 2 determined by a competitive radiometric binding assay using 10 nM [3H]estradiol as the radioligand
Procedure, shortened: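 Competitive radiometric binding with purified human ERβ and 10 nM [3H]estradiol tracer. Hydroxylapatite captured the bound complex. Incubation was at 0 °C for 18–24 h. Competitors were dissolved in 1:1 DMF:TEA. RBA is relative to estradiol (100%). Duplicate independent experiments were run, with CV <0.3.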

[4] = molecular target: T1, Estrogen receptor (Homo sapiens); assay: Relative binding affinity for Estrogen receptor alpha compared 10 nM [3H]estradiol
Procedure, shortened: as §1

Sequence of Estrogen receptor beta (Homo sapiens) (Q92731 whole entry): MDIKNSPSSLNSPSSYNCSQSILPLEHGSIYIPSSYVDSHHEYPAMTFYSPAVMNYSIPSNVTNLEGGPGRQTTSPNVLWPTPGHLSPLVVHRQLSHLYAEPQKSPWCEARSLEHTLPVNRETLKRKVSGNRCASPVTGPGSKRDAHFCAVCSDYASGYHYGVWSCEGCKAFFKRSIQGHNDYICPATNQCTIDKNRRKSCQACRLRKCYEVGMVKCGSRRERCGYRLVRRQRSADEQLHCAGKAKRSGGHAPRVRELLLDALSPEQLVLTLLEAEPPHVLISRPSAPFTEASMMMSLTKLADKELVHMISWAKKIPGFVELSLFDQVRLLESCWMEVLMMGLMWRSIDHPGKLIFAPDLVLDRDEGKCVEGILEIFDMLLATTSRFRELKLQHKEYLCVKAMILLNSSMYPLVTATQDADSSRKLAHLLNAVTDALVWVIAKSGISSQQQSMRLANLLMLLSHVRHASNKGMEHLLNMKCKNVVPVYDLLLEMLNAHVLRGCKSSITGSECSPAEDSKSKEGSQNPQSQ

| relative binding affinity (RBA) [1] | relative binding affinity (RBA) [2] | relative binding affinity (RBA) [3] | relative binding affinity (RBA) [4] | SMILES |
| --- | --- | --- | --- | --- |
| 0.03 | – | – | – | Oc1ccc(-c2cc(-c3ccccc3)c(-c3ccc(O)cc3)s2)cc1 |
| 0.44 | 10.8 | 3.4 | – | CCc1c(-c2ccc(O)cc2)oc(-c2ccccc2)c1-c1ccccc1 |
| – | – | 0.89 | 75 | CC(C)Cc1c(-c2ccc(O)cc2)nn(-c2ccc(O)cc2)c1-c1ccc(O)cc1 |
| 3.6 | 100 | 1.8 | – | CCCc1c(-c2ccc(O)cc2)oc(-c2ccc(O)cc2)c1-c1ccc(O)cc1 |
| 0.1 | 6.8 | 2 | – | CCc1c(-c2ccccc2)oc(-c2ccc(O)cc2)c1-c1ccccc1 |
| 0.04 | – | – | – | Oc1ccc(-c2cc(-c3ccc(O)cc3)c(-c3ccccc3)o2)cc1 |
| 0.84 | 8.7 | 0.25 | – | Oc1ccc(-c2oc(-c3ccc(O)cc3)c(-c3ccc(O)cc3)c2-c2ccc(O)cc2)cc1 |
| 0.13 | – | – | – | Oc1ccc(-c2cc(-c3ccccc3)c(-c3ccc(O)cc3)o2)cc1 |
| 0.5 | – | – | – | CCc1c(-c2ccc(O)cc2)cc(-c2ccccc2)n1-c1ccc(O)cc1 |
| 0.04 | – | – | – | Oc1ccc(-c2cc(-c3ccc(O)cc3)c(-c3ccccc3)s2)cc1 |
| 4.6 | 82 | 7.1 | – | CCc1c(-c2ccc(O)cc2)oc(-c2ccccc2)c1-c1ccc(O)cc1 |
| 3.6 | 140 | 15 | – | CCCc1c(-c2ccc(O)cc2)oc(-c2ccccc2)c1-c1ccc(O)cc1 |
| 2.9 | 40 | 0.62 | – | Cc1c(-c2ccc(O)cc2)oc(-c2ccc(O)cc2)c1-c1ccc(O)cc1 |
| 0.02 | 0.15 | 0.07 | – | CCc1c(-c2ccccc2)oc(-c2ccccc2)c1-c1ccc(O)cc1 |
| 0.7 | 16.5 | 3 | – | CCc1c(-c2ccc(O)cc2)oc(-c2ccc(O)cc2)c1-c1ccccc1 |
| 0.45 | 14.8 | 4.5 | – | CCc1c(-c2ccccc2)oc(-c2ccc(O)cc2)c1-c1ccc(O)cc1 |
| 6.5 | 140 | – | – | CCc1c(-c2ccc(O)cc2)oc(-c2ccc(O)cc2)c1-c1ccc(O)cc1 |
| – | – | – | 49 | CCCc1c(-c2ccc(O)cc2)nn(-c2ccc(O)cc2)c1-c1ccc(O)cc1 |
| 1.3 | 21 | 3.9 | – | CCCCc1c(-c2ccc(O)cc2)oc(-c2ccc(O)cc2)c1-c1ccc(O)cc1 |
